Laboratory results reported in ChEMBL document CHEMBL1154207, “Protease inhibitors from a water bloom of the cyanobacterium Microcystis aeruginosa” (J Nat Prod, 2009).

Columns and labels:
[1] = Inhibition of Chymotrypsin after 30 mins preincubated for 5 mins before addition of substrate
Summary of the method: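 Chymotrypsin enzyme solution at 1 mg/mL in 50 mM Tris-HCl/100 mM NaCl/1 mM CaCl₂/1 mM HCl. Substrate solution was 2 mM […] in the same buffer. Samples were dissolved in ethanol and diluted in buffer. Enzyme, sample and buffer were preincubated 5 min at 37 °C, then substrate was added. Absorbance at 405 nm was read at once and after 30 min at 37 °C.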

[2] = Inhibition of trypsin after 30 mins preincubated for 5 mins before addition of substrate
Summary of the method: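 Trypsin enzyme solution at 1 mg/mL in 50 mM Tris-HCl/100 mM NaCl/1 mM CaCl₂. Substrate solution was 2 mM N-benzoyl-D,L-arginine-p-nitroanilide in buffer. Test sample in ethanol was diluted with buffer and preincubated with enzyme in buffer for 5 min at 37 °C before substrate addition. Color was read at 405 nm immediately and after 30 min at 37 °C.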

Structure (SMILES): CC[C@H](C)[C@H]1C(=O)N(C)[C@@H](Cc2ccc(OC)c(Cl)c2)C(=O)N[C@@H](C(C)C)C(=O)O[C@H](C)[C@H](NC(=O)[C@H](O)CO)C(=O)N[C@@H](CCCNC(=N)N)C(=O)N[C@H]2CC[C@@H](O)N1C2=O
- IC50 [1]: 19.6 µM
- IC50 [2]: 3500 nM

Structure (SMILES): CC[C@H](C)[C@@H]1NC(=O)[C@H](Cc2ccc(OC)c(Cl)c2)N(C)C(=O)[C@H]([C@@H](C)CC)N2C(=O)[C@H](CC[C@H]2O)NC(=O)[C@H](CCCNC(=N)N)NC(=O)[C@@H](NC(=O)[C@@H](COS(=O)(=O)O)OS(=O)(=O)O)[C@@H](C)OC1=O
- IC50 [1]: > 100 µM
- IC50 [2]: 1700 nM

Structure (SMILES): CC[C@H](C)[C@@H]1NC(=O)[C@H](Cc2ccc(OC)c(Cl)c2)N(C)C(=O)[C@H]([C@@H](C)CC)N2C(=O)[C@H](CC[C@H]2O)NC(=O)[C@H](CCCNC(=N)N)NC(=O)[C@@H](NC(=O)[C@H](O)COS(=O)(=O)O)[C@@H](C)OC1=O
- IC50 [1]: 18.2 µM
- IC50 [2]: 700 nM

Structure (SMILES): CC[C@H](C)[C@@H]1NC(=O)[C@H](Cc2ccc(O)cc2)N(C)C(=O)[C@H]([C@@H](C)CC)N2C(=O)[C@H](CC[C@H]2O)NC(=O)[C@H](CCCNC(=N)N)NC(=O)[C@@H](NC(=O)[C@@H](COS(=O)(=O)O)OS(=O)(=O)O)[C@@H](C)OC1=O
- IC50 [1]: > 100 µM
- IC50 [2]: 2200 nM

Structure (SMILES): CC[C@H](C)[C@H]1C(=O)N(C)[C@@H](Cc2ccc(O)c(Cl)c2)C(=O)N[C@@H](C(C)C)C(=O)O[C@H](C)[C@H](NC(=O)[C@@H](COS(=O)(=O)O)OS(=O)(=O)O)C(=O)N[C@@H](CCCNC(=N)N)C(=O)N[C@H]2CC[C@@H](O)N1C2=O
- IC50 [1]: > 100 µM
- IC50 [2]: 1200 nM

Structure (SMILES): CC[C@H](C)[C@H]1C(=O)N(C)[C@@H](Cc2ccc(OC)c(Cl)c2)C(=O)N[C@@H](C(C)C)C(=O)O[C@H](C)[C@H](NC(=O)[C@H](O)CO)C(=O)N[C@@H](CCCNC(=N)N)C(=O)N[C@H]2CC[C@@H](OC)N1C2=O
- IC50 [1]: 2.8 µM
- IC50 [2]: 1100 nM
